Experimental data as given in ChEMBL document CHEMBL4689842, “EUbOPEN Chemogenomics Library wave 1” (2021).

System: U2OS
Assay: Multiplex assay against U2OS
Assay type: toxicity, cell-based
Details: human
Summary of the method: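 At seeding, live cells were stained with Hoechst33342, BioTracker Green Microtubule Cytoskeleton Dye, MitoTracker Red and Annexin V Alexa Fluor 680. After compound addition they were imaged on a CQ1 microscope at 37°C and 5% CO2, and CellPathfinder machine-learning gating sorted them into Hoechst high-intensity objects or normal cells, with normal cells further split into healthy, pyknosed or fragmented nuclei and pyknosed cells into mitotic or apoptotic. Tubulin, mitochondrial-mass and membrane-permeability phenotypes are given as per cents of cells with healthy nuclei.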

[1] = 12 h, 1 µM, compound concentration 1 uM, replicate 1
[2] = 12 h, 1 µM, compound concentration 1 uM, replicate 2
[3] = 12 h, 10 µM, compound concentration 10 uM, replicate 1
[4] = 12 h, 10 µM, compound concentration 10 uM, replicate 2
[5] = 24 h, 1 µM, compound concentration 1 uM, replicate 1
[6] = 24 h, 1 µM, compound concentration 1 uM, replicate 2
[7] = 24 h, 10 µM, compound concentration 10 uM, replicate 1
[8] = 24 h, 10 µM, compound concentration 10 uM, replicate 2
[9] = 48 h, 1 µM, compound concentration 1 uM, replicate 1
[10] = 48 h, 1 µM, compound concentration 1 uM, replicate 2
[11] = 48 h, 10 µM, compound concentration 10 uM, replicate 1
[12] = 48 h, 10 µM, compound concentration 10 uM, replicate 2

Structure (SMILES): Cc1nc(N2CC[C@H](O)C2)ncc1-c1cc(C(F)(F)F)cc2[nH]ncc12
- Population Apoptotic (%) [1]: 25%
- Population Fragmented Nuclei (%) [1]: 2%
- Population Healthy Nuclei (%) [1]: 93%
- Population Hoechst High Intensity Objects (%) [1]: 3%
- Population Membrane Permeable-Phenotype (%) [1]: 6%
- Population Mitochondria Different-Phenotype (%) [1]: 24%
- Population Mitotic Cells (%) [1]: 75%
- Population Normal (%) [1]: 96%
- Population Pyknosed Nuclei (%) [1]: 4%
- Population Tubulin-Different-Phenotype (%) [1]: 22%
- Total Cell Count [1]: 181
- Population Apoptotic (%) [2]: 14%
- Population Fragmented Nuclei (%) [2]: 4%
- Population Healthy Nuclei (%) [2]: 89%
- Population Hoechst High Intensity Objects (%) [2]: 11%
- Population Membrane Permeable-Phenotype (%) [2]: 5%
- Population Mitochondria Different-Phenotype (%) [2]: 28%
- Population Mitotic Cells (%) [2]: 85%
- Population Normal (%) [2]: 88%
- Population Pyknosed Nuclei (%) [2]: 5%
- Population Tubulin-Different-Phenotype (%) [2]: 19%
- Total Cell Count [2]: 111
- Population Apoptotic (%) [3]: 60%
- Population Fragmented Nuclei (%) [3]: 6%
- Population Healthy Nuclei (%) [3]: 88%
- Population Hoechst High Intensity Objects (%) [3]: 1%
- Population Membrane Permeable-Phenotype (%) [3]: 8%
- Population Mitochondria Different-Phenotype (%) [3]: 22%
- Population Mitotic Cells (%) [3]: 40%
- Population Normal (%) [3]: 98%
- Population Pyknosed Nuclei (%) [3]: 5%
- Population Tubulin-Different-Phenotype (%) [3]: 26%
- Total Cell Count [3]: 158
- Population Apoptotic (%) [4]: 16%
- Population Fragmented Nuclei (%) [4]: 9%
- Population Healthy Nuclei (%) [4]: 84%
- Population Hoechst High Intensity Objects (%) [4]: 12%
- Population Membrane Permeable-Phenotype (%) [4]: 6%
- Population Mitochondria Different-Phenotype (%) [4]: 31%
- Population Mitotic Cells (%) [4]: 83%
- Population Normal (%) [4]: 87%
- Population Pyknosed Nuclei (%) [4]: 6%
- Population Tubulin-Different-Phenotype (%) [4]: 41%
- Total Cell Count [4]: 153
- Population Apoptotic (%) [5]: 27%
- Population Fragmented Nuclei (%) [5]: 1%
- Population Healthy Nuclei (%) [5]: 94%
- Population Hoechst High Intensity Objects (%) [5]: 1%
- Population Membrane Permeable-Phenotype (%) [5]: 7%
- Population Mitochondria Different-Phenotype (%) [5]: 25%
- Population Mitotic Cells (%) [5]: 72%
- Population Normal (%) [5]: 98%
- Population Pyknosed Nuclei (%) [5]: 4%
- Population Tubulin-Different-Phenotype (%) [5]: 24%
- Total Cell Count [5]: 260
- Population Apoptotic (%) [6]: 14%
- Population Fragmented Nuclei (%) [6]: 3%
- Population Healthy Nuclei (%) [6]: 92%
- Population Hoechst High Intensity Objects (%) [6]: 6%
- Population Membrane Permeable-Phenotype (%) [6]: 3%
- Population Mitochondria Different-Phenotype (%) [6]: 24%
- Population Mitotic Cells (%) [6]: 85%
- Population Normal (%) [6]: 93%
- Total Cell Count [6]: 121
- Population Apoptotic (%) [7]: 27%
- Population Fragmented Nuclei (%) [7]: 3%
- Population Healthy Nuclei (%) [7]: 91%
- Population Hoechst High Intensity Objects (%) [7]: 4%
- Population Membrane Permeable-Phenotype (%) [7]: 5%
- Population Mitochondria Different-Phenotype (%) [7]: 12%
- Population Mitotic Cells (%) [7]: 72%
- Population Normal (%) [7]: 95%
- Population Pyknosed Nuclei (%) [7]: 4%
- Population Tubulin-Different-Phenotype (%) [7]: 28%
- Total Cell Count [7]: 173
- Population Apoptotic (%) [8]: 21%
- Population Fragmented Nuclei (%) [8]: 5%
- Population Healthy Nuclei (%) [8]: 81%
- Population Hoechst High Intensity Objects (%) [8]: 9%
- Population Membrane Permeable-Phenotype (%) [8]: 13%
- Population Mitochondria Different-Phenotype (%) [8]: 40%
- Population Mitotic Cells (%) [8]: 78%
- Population Normal (%) [8]: 90%
- Population Pyknosed Nuclei (%) [8]: 12%
- Population Tubulin-Different-Phenotype (%) [8]: 46%
- Total Cell Count [8]: 141

Structure (SMILES): CC(C)Oc1ccccc1C(=O)Nc1ccccc1C(=O)Nc1cccc(S(=O)(=O)C(F)(F)F)c1
- Population Apoptotic (%) [1]: 47%
- Population Fragmented Nuclei (%) [1]: 14%
- Population Healthy Nuclei (%) [1]: 67%
- Population Hoechst High Intensity Objects (%) [1]: 11%
- Population Membrane Permeable-Phenotype (%) [1]: 4%
- Population Mitochondria Different-Phenotype (%) [1]: 61%
- Population Mitotic Cells (%) [1]: 52%
- Population Normal (%) [1]: 88%
- Population Pyknosed Nuclei (%) [1]: 18%
- Population Tubulin-Different-Phenotype (%) [1]: 55%
- Total Cell Count [1]: 120
- Population Apoptotic (%) [2]: 33%
- Population Fragmented Nuclei (%) [2]: 20%
- Population Healthy Nuclei (%) [2]: 74%
- Population Hoechst High Intensity Objects (%) [2]: 5%
- Population Membrane Permeable-Phenotype (%) [2]: 10%
- Population Mitochondria Different-Phenotype (%) [2]: 45%
- Population Mitotic Cells (%) [2]: 66%
- Population Normal (%) [2]: 94%
- Population Pyknosed Nuclei (%) [2]: 6%
- Population Tubulin-Different-Phenotype (%) [2]: 37%
- Total Cell Count [2]: 62
- Population Apoptotic (%) [3]: 68%
- Population Fragmented Nuclei (%) [3]: 14%
- Population Healthy Nuclei (%) [3]: 61%
- Population Hoechst High Intensity Objects (%) [3]: 8%
- Population Membrane Permeable-Phenotype (%) [3]: 95%
- Population Mitochondria Different-Phenotype (%) [3]: 61%
- Population Mitotic Cells (%) [3]: 32%
- Population Normal (%) [3]: 91%
- Population Pyknosed Nuclei (%) [3]: 24%
- Total Cell Count [3]: 142
- Population Apoptotic (%) [4]: 90%
- Population Fragmented Nuclei (%) [4]: 17%
- Population Healthy Nuclei (%) [4]: 71%
- Population Hoechst High Intensity Objects (%) [4]: 4%
- Population Membrane Permeable-Phenotype (%) [4]: 97%
- Population Mitochondria Different-Phenotype (%) [4]: 92%
- Population Mitotic Cells (%) [4]: 10%
- Population Normal (%) [4]: 96%
- Population Pyknosed Nuclei (%) [4]: 10%
- Population Tubulin-Different-Phenotype (%) [4]: 100%
- Total Cell Count [4]: 53
- Population Apoptotic (%) [5]: 55%
- Population Fragmented Nuclei (%) [5]: 15%
- Population Healthy Nuclei (%) [5]: 71%
- Population Hoechst High Intensity Objects (%) [5]: 8%
- Population Membrane Permeable-Phenotype (%) [5]: 2%
- Population Mitochondria Different-Phenotype (%) [5]: 48%
- Population Mitotic Cells (%) [5]: 44%
- Population Normal (%) [5]: 91%
- Population Pyknosed Nuclei (%) [5]: 13%
- Population Tubulin-Different-Phenotype (%) [5]: 48%
- Total Cell Count [5]: 109
- Population Apoptotic (%) [6]: 33%
- Population Fragmented Nuclei (%) [6]: 21%
- Population Healthy Nuclei (%) [6]: 66%
- Population Hoechst High Intensity Objects (%) [6]: 7%
- Population Membrane Permeable-Phenotype (%) [6]: 11%
- Population Mitochondria Different-Phenotype (%) [6]: 58%
- Population Mitotic Cells (%) [6]: 66%
- Population Normal (%) [6]: 92%
- Population Pyknosed Nuclei (%) [6]: 11%
- Population Tubulin-Different-Phenotype (%) [6]: 35%
- Total Cell Count [6]: 57
- Population Apoptotic (%) [7]: 74%
- Population Fragmented Nuclei (%) [7]: 23%
- Population Healthy Nuclei (%) [7]: 48%
- Population Hoechst High Intensity Objects (%) [7]: 6%
- Population Membrane Permeable-Phenotype (%) [7]: 92%
- Population Mitochondria Different-Phenotype (%) [7]: 74%
- Population Mitotic Cells (%) [7]: 25%
- Population Normal (%) [7]: 93%
- Population Pyknosed Nuclei (%) [7]: 27%
- Population Tubulin-Different-Phenotype (%) [7]: 100%
- Total Cell Count [7]: 148
- Population Apoptotic (%) [8]: 100%
- Population Fragmented Nuclei (%) [8]: 17%
- Population Healthy Nuclei (%) [8]: 56%
- Population Hoechst High Intensity Objects (%) [8]: 11%
- Population Membrane Permeable-Phenotype (%) [8]: 91%
- Population Mitochondria Different-Phenotype (%) [8]: 94%
- Population Mitotic Cells (%) [8]: 0%
- Population Normal (%) [8]: 88%
- Population Tubulin-Different-Phenotype (%) [8]: 98%
- Total Cell Count [8]: 55
- Population Apoptotic (%) [9]: 81%
- Population Fragmented Nuclei (%) [9]: 10%
- Population Healthy Nuclei (%) [9]: 74%
- Population Hoechst High Intensity Objects (%) [9]: 3%
- Population Membrane Permeable-Phenotype (%) [9]: 4%
- Population Mitochondria Different-Phenotype (%) [9]: 31%
- Population Mitotic Cells (%) [9]: 18%
- Population Normal (%) [9]: 96%
- Population Pyknosed Nuclei (%) [9]: 14%
- Population Tubulin-Different-Phenotype (%) [9]: 25%
- Total Cell Count [9]: 109
- Population Apoptotic (%) [10]: 66%
- Population Fragmented Nuclei (%) [10]: 22%
- Population Healthy Nuclei (%) [10]: 72%
- Population Hoechst High Intensity Objects (%) [10]: 7%
- Population Membrane Permeable-Phenotype (%) [10]: 18%
- Population Mitochondria Different-Phenotype (%) [10]: 48%
- Population Mitotic Cells (%) [10]: 33%
- Population Normal (%) [10]: 92%
- Population Pyknosed Nuclei (%) [10]: 5%
- Population Tubulin-Different-Phenotype (%) [10]: 41%
- Total Cell Count [10]: 56
- Population Apoptotic (%) [11]: 77%
- Population Fragmented Nuclei (%) [11]: 64%
- Population Healthy Nuclei (%) [11]: 19%
- Population Hoechst High Intensity Objects (%) [11]: 7%
- Population Membrane Permeable-Phenotype (%) [11]: 36%
- Population Mitochondria Different-Phenotype (%) [11]: 84%
- Population Mitotic Cells (%) [11]: 22%
- Population Normal (%) [11]: 93%
- Population Pyknosed Nuclei (%) [11]: 15%
- Population Tubulin-Different-Phenotype (%) [11]: 93%
- Total Cell Count [11]: 190
- Population Apoptotic (%) [12]: 64%
- Population Fragmented Nuclei (%) [12]: 43%
- Population Healthy Nuclei (%) [12]: 38%
- Population Hoechst High Intensity Objects (%) [12]: 9%
- Population Membrane Permeable-Phenotype (%) [12]: 62%
- Population Mitochondria Different-Phenotype (%) [12]: 75%
- Population Mitotic Cells (%) [12]: 36%
- Population Normal (%) [12]: 90%
- Population Pyknosed Nuclei (%) [12]: 17%
- Population Tubulin-Different-Phenotype (%) [12]: 98%
- Total Cell Count [12]: 64
